{"source": "ChEMBL document CHEMBL1139873", "about": "“Bispyridinium dienes: histone deacetylase inhibitors with selective activities” (J Med Chem, 2007)", "key": {"U-937 [1]": {"tested_on": "U-937", "assay": "Effect on alpha tubulin acetylation in U937 cells at 5 uM after 24 hrs by Western blot analysis", "format": "functional, cell-based", "conditions": "Homo sapiens"}, "U-937 [2]": {"tested_on": "U-937", "assay": "Effect on alpha tubulin acetylation in U937 cells at 1 uM after 24 hrs by Western blot analysis", "format": "functional, cell-based", "conditions": "Homo sapiens"}, "U-937 [3]": {"tested_on": "U-937", "assay": "Increase in histone H3 acetylation in U937 cells at 5 uM after 24 hrs by Western blot analysis", "format": "cell-based", "conditions": "Homo sapiens"}, "U-937 [4]": {"tested_on": "U-937", "assay": "Effect on granulocyte differentiation in U937 cells assessed as CD11c expression after 30 hrs", "format": "functional, Homo sapiens", "summary_of_the_method": "(§1)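 U937 cells were stained with phycoerythrine-conjugated anti-CD11c for 30 min at 4 °C in the dark, with PE-mouse IgG1 as the staining control. Cells were washed in PBS, taken up in PBS with 0.25 µg/mL propidium iodide and analysed by FACS. PI-positive cells were excluded.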"}, "U-937 [5]": {"tested_on": "U-937", "assay": "Induction of apoptosis in U937 cells after 30 hrs by FACS analysis", "format": "functional, cell-based", "conditions": "Homo sapiens", "summary_of_the_method": "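U937 cells in supplemented RPMI were exposed 30 h to compounds dissolved in DMSO (1 or 5 µM). Apoptosis was scored by flow cytometry as the percentage of active caspase 3-positive cells, as the mean of independent duplicates.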"}, "U-937 [6]": {"tested_on": "U-937", "assay": "Effect on cell cycle analysis in U937 cells assessed as accumulation at G1 phase after 30 hrs", "format": "functional, cell-based", "conditions": "Homo sapiens", "summary_of_the_method": "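U937 cells grown in RPMI with 10% FCS, antibiotics, 10 mM HEPES and 2 mM glutamine at 200 000 cells/mL, then treated 30 h with compounds in DMSO (1 or 5 µM). 2.5 × 10⁵ cells in hypotonic buffer (0.1% Triton X-100, 0.1% sodium citrate, 50 µg/mL propidium iodide, RNAse A), 30 min in the dark. DNA content by flow cytometry; run at least twice.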"}, "Histone deacetylase 1 [7]": {"molecular_target": "T1, Histone deacetylase 1 (Homo sapiens, UniProt Q13547)", "T1 sequence (Q13547 whole entry)": "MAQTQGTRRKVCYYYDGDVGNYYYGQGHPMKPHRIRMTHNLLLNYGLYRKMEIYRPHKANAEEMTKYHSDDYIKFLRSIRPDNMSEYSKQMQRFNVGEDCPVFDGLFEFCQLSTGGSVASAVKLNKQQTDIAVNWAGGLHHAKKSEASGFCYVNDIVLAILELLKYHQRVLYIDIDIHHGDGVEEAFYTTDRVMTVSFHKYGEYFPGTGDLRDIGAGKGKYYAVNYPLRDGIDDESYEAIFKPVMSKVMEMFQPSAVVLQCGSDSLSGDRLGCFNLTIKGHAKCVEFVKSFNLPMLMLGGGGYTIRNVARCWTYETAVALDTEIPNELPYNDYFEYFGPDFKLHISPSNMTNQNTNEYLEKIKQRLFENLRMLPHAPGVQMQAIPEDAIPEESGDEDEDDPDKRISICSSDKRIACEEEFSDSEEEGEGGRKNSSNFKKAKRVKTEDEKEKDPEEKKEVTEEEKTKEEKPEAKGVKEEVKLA", "assay": "Inhibition of HDAC1", "summary_of_the_method": "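Purified recombinant HDAC1 was incubated with the acetyl-lysine Fluor de Lys substrate, with or without inhibitor. Developer then released a fluorophore, read by fluorimetry. Four scalar concentrations were tested in quadruplicate to derive the IC50.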"}, "Histone deacetylase 4": {"molecular_target": "Histone deacetylase 4 (Homo sapiens, UniProt P56524)", "sequence (P56524 whole entry, the tested form may be a part)": "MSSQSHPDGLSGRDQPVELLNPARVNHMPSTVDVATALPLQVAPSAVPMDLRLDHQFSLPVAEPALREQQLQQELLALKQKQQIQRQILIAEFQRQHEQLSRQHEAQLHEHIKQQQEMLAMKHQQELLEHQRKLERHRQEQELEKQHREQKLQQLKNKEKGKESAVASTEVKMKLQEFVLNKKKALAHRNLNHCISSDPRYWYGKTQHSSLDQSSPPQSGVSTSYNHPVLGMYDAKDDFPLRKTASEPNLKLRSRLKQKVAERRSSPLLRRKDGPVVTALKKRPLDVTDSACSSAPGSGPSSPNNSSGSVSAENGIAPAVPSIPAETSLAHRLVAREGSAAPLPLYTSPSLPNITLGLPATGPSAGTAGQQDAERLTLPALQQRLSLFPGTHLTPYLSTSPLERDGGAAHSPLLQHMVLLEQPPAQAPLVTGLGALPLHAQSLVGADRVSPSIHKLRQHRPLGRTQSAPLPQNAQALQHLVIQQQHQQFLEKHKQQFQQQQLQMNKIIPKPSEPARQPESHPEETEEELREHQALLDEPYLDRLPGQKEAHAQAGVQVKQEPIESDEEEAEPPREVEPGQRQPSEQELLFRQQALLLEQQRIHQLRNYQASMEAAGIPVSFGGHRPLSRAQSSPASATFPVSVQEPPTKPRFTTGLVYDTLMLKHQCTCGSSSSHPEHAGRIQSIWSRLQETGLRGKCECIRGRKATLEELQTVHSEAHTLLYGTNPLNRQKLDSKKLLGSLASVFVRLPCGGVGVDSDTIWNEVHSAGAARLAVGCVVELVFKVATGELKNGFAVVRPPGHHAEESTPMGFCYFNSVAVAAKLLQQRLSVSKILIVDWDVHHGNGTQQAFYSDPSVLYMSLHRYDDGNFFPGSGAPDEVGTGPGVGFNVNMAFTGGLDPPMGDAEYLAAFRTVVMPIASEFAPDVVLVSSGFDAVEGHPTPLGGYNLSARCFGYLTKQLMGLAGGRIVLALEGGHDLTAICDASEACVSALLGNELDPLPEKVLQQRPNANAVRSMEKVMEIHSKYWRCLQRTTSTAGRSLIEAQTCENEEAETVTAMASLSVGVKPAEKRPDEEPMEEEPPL", "assay": "Inhibition of HDAC4", "summary_of_the_method": "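HDAC4 catalytic fragment (aa 627-1085, C-terminal GST tag, baculovirus-expressed) was used at 2 µg per assay with 1-2 h enzymatic incubation in the fluorimetric deacetylase assay. Four scalar concentrations were tested in quadruplicate, and the IC50 was calculated from fluorescence.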"}, "Histone deacetylase 1 [8]": {"molecular_target": "T1, Histone deacetylase 1", "assay": "Inhibition of HDAC1 at 5 uM"}, "U-937 [9]": {"tested_on": "U-937", "assay": "Effect on granulocyte differentiation in U937 cells assessed as CD11c expression at 5 uM after 30 hrs", "format": "functional, cell-based", "conditions": "Homo sapiens", "summary_of_the_method": "as §1"}}, "note": "Activity calls are given as the source filed them. The rule behind the calls is not given here.", "data": [{"compound": "c1cc2c[n+](c1)CCCCCCCCCCCCc1ccc[n+](c1)CCCCCCCCCCCC2", "values": [{"measurement": "Activity", "setting": "U-937 [1]", "value": "inactive"}, {"measurement": "Activity", "setting": "U-937 [2]", "value": "inactive"}]}, {"compound": "c1cc2c[n+](c1)CCCCCCCCCCCCc1ccc[n+](c1)CCCCCCCCCCC2", "values": [{"measurement": "Activity", "setting": "U-937 [1]", "value": "inactive"}, {"measurement": "Activity", "setting": "U-937 [2]", "value": "inactive"}]}, {"compound": "c1cc2c[n+](c1)CCCCCCCCCCCCCc1ccc[n+](c1)CCCCCCCCCCCC2", "values": [{"measurement": "Activity", "setting": "U-937 [1]", "value": "inactive"}, {"measurement": "Activity", "setting": "U-937 [2]", "value": "inactive"}, {"measurement": "Activity", "setting": "U-937 [3]", "value": "Active"}]}, {"compound": "Nc1ccccc1NC(=O)c1ccc(CNC(=O)OCc2cccnc2)cc1", "values": [{"measurement": "Activity", "setting": "U-937 [1]", "value": "inactive"}, {"measurement": "Activity", "setting": "U-937 [2]", "value": "inactive"}, {"measurement": "Activity", "setting": "U-937 [3]", "value": "Active"}]}, {"compound": "C=CCCCCCCc1ccc[n+](CCCCCCCCCCCCc2ccc[n+](CCCCCCC=C)c2)c1.[Cl-].[I-]", "values": [{"measurement": "Activity", "setting": "U-937 [4]", "value": 30, "unit": "%"}, {"measurement": "Activity", "setting": "U-937 [5]", "value": "Active"}, {"measurement": "Activity", "setting": "U-937 [1]", "value": "inactive"}, {"measurement": "Activity", "setting": "U-937 [2]", "value": "inactive"}, {"measurement": "Activity", "setting": "U-937 [3]", "value": "Active"}]}, {"compound": "c1cc2c[n+](c1)CCCCCCCCCCCCCc1ccc[n+](c1)CCCCCCCCCCC2", "values": [{"measurement": "Activity", "setting": "U-937 [1]", "value": "inactive"}, {"measurement": "Activity", "setting": "U-937 [2]", "value": "inactive"}, {"measurement": "Activity", "setting": "U-937 [3]", "value": "Active"}]}, {"compound": "O=C(CCCCCCC(=O)Nc1ccccc1)NO", "values": [{"measurement": "Activity", "setting": "U-937 [1]", "value": "inactive"}, {"measurement": "Activity", "setting": "U-937 [2]", "value": "inactive"}, {"measurement": "Activity", "setting": "U-937 [3]", "value": "Active"}]}, {"compound": "C=CCCCCCC[n+]1cccc(CCCCCCCCCCCC[n+]2cccc(CCCC=C)c2)c1.[Cl-].[I-]", "values": [{"measurement": "Activity", "setting": "U-937 [4]", "value": 30, "unit": "%"}, {"measurement": "Activity", "setting": "U-937 [6]", "value": "Active"}, {"measurement": "Activity", "setting": "U-937 [5]", "value": "Active"}, {"measurement": "IC50", "setting": "Histone deacetylase 1 [7]", "value": 1880, "unit": "nM"}, {"measurement": "IC50", "setting": "Histone deacetylase 4", "value": 540, "unit": "nM"}, {"measurement": "Activity", "setting": "U-937 [1]", "value": "inactive"}, {"measurement": "Activity", "setting": "U-937 [2]", "value": "inactive"}, {"measurement": "Activity", "setting": "U-937 [3]", "value": "Active"}]}, {"compound": "C=CCCCCCCc1ccc[n+](CCCCCCCCCCCCCc2ccc[n+](CCCCCCC=C)c2)c1", "values": [{"measurement": "Activity", "setting": "U-937 [5]", "value": "Active"}, {"measurement": "Activity", "setting": "U-937 [1]", "value": "inactive"}, {"measurement": "Activity", "setting": "U-937 [2]", "value": "inactive"}, {"measurement": "Activity", "setting": "U-937 [3]", "value": "Active"}]}, {"compound": "C=CCCCCCC[n+]1cccc(CCCCCCCCCCCC[n+]2cccc(CCCCC=C)c2)c1.[Cl-].[I-]", "values": [{"measurement": "Activity", "setting": "U-937 [4]", "value": 30, "unit": "%"}, {"measurement": "Activity", "setting": "U-937 [5]", "value": "Active"}, {"measurement": "IC50", "setting": "Histone deacetylase 1 [7]", "value": 530, "unit": "nM"}, {"measurement": "IC50", "setting": "Histone deacetylase 4", "value": "> 200000", "unit": "nM"}, {"measurement": "Activity", "setting": "U-937 [1]", "value": "inactive"}, {"measurement": "Activity", "setting": "U-937 [2]", "value": "inactive"}, {"measurement": "Activity", "setting": "U-937 [3]", "value": "Active"}, {"measurement": "Activity", "setting": "Histone deacetylase 1 [8]", "value": "Active"}, {"measurement": "Activity", "setting": "U-937 [9]", "value": "Active"}]}, {"compound": "c1cc2c[n+](c1)CCCCCCCCCCCCCCc1ccc[n+](c1)CCCCCCCCCCCCC2", "values": [{"measurement": "Activity", "setting": "U-937 [1]", "value": "inactive"}, {"measurement": "Activity", "setting": "U-937 [2]", "value": "inactive"}]}, {"compound": "C=CCCCCCC[n+]1cccc(CCCCCCCCCCCCC[n+]2cccc(CCCC=C)c2)c1.[Cl-].[I-]", "values": [{"measurement": "Activity", "setting": "U-937 [4]", "value": 30, "unit": "%"}, {"measurement": "Activity", "setting": "U-937 [5]", "value": "Active"}, {"measurement": "Activity", "setting": "U-937 [1]", "value": "inactive"}, {"measurement": "Activity", "setting": "U-937 [2]", "value": "inactive"}, {"measurement": "Activity", "setting": "U-937 [3]", "value": "Active"}]}, {"compound": "C=CCCCCCC[n+]1cccc(CCCCCCCCCCCCC[n+]2cccc(CCCCC=C)c2)c1", "values": [{"measurement": "Activity", "setting": "U-937 [5]", "value": "Active"}, {"measurement": "Activity", "setting": "U-937 [1]", "value": "inactive"}, {"measurement": "Activity", "setting": "U-937 [2]", "value": "inactive"}, {"measurement": "Activity", "setting": "U-937 [3]", "value": "Active"}]}, {"compound": "c1cc2c[n+](c1)CCCCCCCCCCCCCCc1ccc[n+](c1)CCCCCCCCCCCC2", "values": [{"measurement": "Activity", "setting": "U-937 [1]", "value": "inactive"}, {"measurement": "Activity", "setting": "U-937 [2]", "value": "inactive"}]}]}
